In ChEMBL document CHEMBL1146595, “Constituents from the leaves of Phellodendron amurense var. wilsonii and their bioactivity” (J Nat Prod, 2003):

How the values were obtained:
[1] = tested on: Radical scavenging activity; assay: Antioxidant activity assessed as DPPH free radical scavenging activity at 250 uM; type: functional
Method in brief: (§1)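 Radical-scavenging assay run by previously reported methods. Percent inhibition was recorded after a 30 min incubation.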

[2] = tested on: Radical scavenging activity; assay: Antioxidant activity assessed as DPPH free radical scavenging activity; type: functional; method in brief: as §1
[3] = molecular target: T1, Tyrosinase (Homo sapiens) (UniProt P14679); assay: Inhibition of tyrosinase at 333 uM
T1 sequence (whole entry): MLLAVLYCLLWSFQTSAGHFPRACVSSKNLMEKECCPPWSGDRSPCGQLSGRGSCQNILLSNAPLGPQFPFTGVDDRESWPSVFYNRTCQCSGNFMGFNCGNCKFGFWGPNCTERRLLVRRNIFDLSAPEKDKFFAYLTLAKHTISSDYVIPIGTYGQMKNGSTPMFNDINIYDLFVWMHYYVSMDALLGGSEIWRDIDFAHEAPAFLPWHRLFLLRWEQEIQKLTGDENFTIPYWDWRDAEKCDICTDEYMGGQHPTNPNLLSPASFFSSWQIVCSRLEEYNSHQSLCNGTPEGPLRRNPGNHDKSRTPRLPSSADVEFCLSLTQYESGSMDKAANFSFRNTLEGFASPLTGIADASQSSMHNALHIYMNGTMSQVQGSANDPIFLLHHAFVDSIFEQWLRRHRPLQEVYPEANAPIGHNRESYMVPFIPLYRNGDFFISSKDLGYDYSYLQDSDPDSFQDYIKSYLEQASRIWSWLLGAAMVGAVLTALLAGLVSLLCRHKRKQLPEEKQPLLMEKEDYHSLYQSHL

O=c1c(O[C@@H]2O[C@H](CO)[C@@H](O)[C@H](O)[C@H]2O)c(-c2ccc(O)cc2)oc2cc(O)cc(O)c12
inhibition [1]: 5.7%

CC(C)(O)CCc1c(O[C@@H]2O[C@H](CO)[C@@H](O)[C@H](O)[C@H]2O)cc(O)c2c(=O)c(O)c(-c3ccc(O)cc3)oc12 [AMURENSIN]
IC50 [2]: 88.3 µM | inhibition [3]: 15.4%

VITAMIN E
IC50 [2]: 8.3 µM

CC(C)=CCc1c(O)cc(O)c2c1O[C@@H](c1ccc(O)cc1)[C@@H](O)C2=O
inhibition [1]: 20.9%

O=c1c(O[C@@H]2O[C@H](CO)[C@@H](O)[C@H](O)[C@H]2O)c(-c2ccc(O)c(O)c2)oc2cc(O)cc(O)c12 [ISOQUERCETIN]
IC50 [2]: 32.2 µM

CC(C)=CCc1c(O[C@@H]2O[C@H](CO)[C@@H](O)[C@H](O)[C@H]2O)cc(O)c2c1O[C@H](c1ccc(O)cc1)[C@@H](O)C2=O
inhibition [1]: 34.6%

CC[C@H](CC[C@@H](C)[C@H]1CC[C@H]2[C@@H]3CC=C4C[C@@H](O)CC[C@]4(C)[C@H]3CC[C@]12C)C(C)C
inhibition [3]: 14.3%

C=C(C)[C@@H]1CC[C@]2(C)CC[C@]3(C)[C@H](CC[C@@H]4[C@@]5(C)CCC(=O)C(C)(C)[C@@H]5CC[C@]43C)[C@@H]12
inhibition [3]: -2.4%

O=c1c(O[C@@H]2O[C@H](CO)[C@H](O)[C@H](O)[C@H]2O)c(-c2ccc(O)cc2)oc2cc(O)cc(O)c12
inhibition [1]: 4.5%

CC1(C)O[C@H]2CC(=O)OC[C@]23[C@H]2CC[C@@]4(C)[C@H](c5ccoc5)OC(=O)[C@H]5O[C@]54[C@]2(C)C(=O)C[C@@H]13
inhibition [3]: 3.6%
